# According to the RNAGym collection of RNA variant scans (doi:10.1126/science.aae0568):
# Variants at the floor of the assay were thinned out.
# B1: tRNA (parent)
# chain: GUUCCGUUGGCGUAAUGGUAACGCGUCUCCCUCCUAAGGAGAAGACUGCGGGUUCGAGUCCCGUACGGAACG
# Variants of: B1
# Experiment: yeast fitness relative to wild type (ratio to wild type); higher = fitter; tRNA-Arg(CCU), competitive growth, 37 C, YPD
# Procedure, shortened: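 Changes in genotype frequencies gave Darwinian fitness relative to wild type. Frequencies were read by 100-nucleotide paired-end sequencing of gene amplicons before and after pooled Saccharomyces cerevisiae strains, carrying tRNA-Arg(CCU) gene variants at the native locus, were competed in YPD at 37°C for 24 hours in six replicates. A genotype was kept only with ≥ 100 starting reads, and estimates < 0.5 were set to 0.5.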
row,Variant,yeast fitness
1,GUUGCGUUGGCGUAAUGCUAACGCGUCUCCCUCCUAAGGAGAAGACUGCGGGUUCGAGUCCCGUACGAAACG,≤ 0.5
2,GUUGCGUUGGCGUAAUGGUAACGCGUCUCCCUCCUAAGGAUAAGACUGCGGGUUCGAGUCACGUAUGGAACG,≤ 0.5
3,GUUGCGUUGGCGAAAUGGUAACGCGUCUCCCUCCUAAGGAGAAGACUGCGGGUUCGAGUCCCGUACGGAACG,0.874
4,GUUGCGUCGGCGUAAUGGUAACGCGUCUCCCUCCUAAGGAGAAGACUGCGGGUUCGAGUCCCGUACGGAACG,0.89
5,GUUGCGGUGGCGUAAUGGUAACGCGUCUCCCUCCUAAGGAGAAGACUGCGGGUUGGAGUCCCGUACGGAACG,≤ 0.5
6,GUUGCGUUGGCUUCAUGGUAACGCGUCUCCCUCCUAAGGAGAAGACUGUGGGUUCGAGUCCCGUAUGGAACG,≤ 0.5
7,GUUGCGUUGGCGUAAUGGUAACGCGUCUCCCUCCUAAGCAGAAGGCUGCGGGUUCGCGUCCCGUUUGGAACG,0.796
8,GUUGCGGUGGCCUAAUGGUUACGCGUCUCCCUCCUAAGGAGAAGACUGCGGGUUCGAGUCCCGUACGGAUCG,≤ 0.5
9,GUUGCGUUGGCGUAAUAGUAACGCGUCUCCCUCCUAAGGAGAAGACUGCGGGUUCGAGUCCCAUAUGGAACG,≤ 0.5
10,GUUGCGUUGGCGAAAUGAUAACGCGUCUCCCUCCUAAGGAGAAGACUGCGGAUUGGAGUCCCGUACGGAACG,≤ 0.5
11,GUUGCGAUGGCGUAAUGGCCACGCGUCUCCCUCCUAAGGAGAAGACUGCGGGUUAGAGUCCCGUACGCAACG,≤ 0.5
12,GUUGCGUCGGCGUAAUGGUAAGGCGUCUCCCUCCUAAGGAGCAGACUGCGGGUUCGAGUCCCGUACGGAACG,≤ 0.5
13,GUUGCGUUGGCGUAAUAGUAACGCGUCUCCCUCCUAAGGGGAAGACUGCGGGUUCGAGUCCCGUACGGAACG,≤ 0.5
14,GUUGCGUUGGCGUAAUGGUAACGCGUCUCCCUCCUAAGGAAAAGACUGCGGGUUCGAGUCCCGUACGGAACG,0.768
15,GUUGCGCUGGCGUAAUGGUAAUGCGUAUCCCUCCUAAGGAGAAGACUGCGGGUUCGAGGCCCGUACGGAACG,≤ 0.5
16,GUUGCGUUGGCGUAAUGAUAACGCGUCUCCCUCCUAAGGAGAAGACUGCGGGUUCGAGUCCCGUAUGGAACG,0.524
17,GUUGCGUUGGCGUAAUGGUAACGCAUCCCCCUCCUCAGGAGAAGACUGCGGGUUCGAGUUCCGAAUGGAACG,≤ 0.5
18,GUUGCGUUGGCGUAAUGGUAACGCGUCUCCCUCCUAAGGAGAAGACUGCCGGUUCGAGUCCCGUACGGAACG,0.679
19,GUUGCGUUGGCUUCAUGGUAACGCGUCUCCCUCCUAAGGAGAAGACUGUGGGUUCGAGUCCCGUACGGAACG,≤ 0.5
20,GUUGCGUGGGCGUAAUGGUAACGCGUCUCCCUCCCAAGGAGAAGACUGCGGGGUCGAGUCCCGUACGGAACG,≤ 0.5
21,GUUGCGGUGGCGUAAUGGUAACGCGUCUCCUUCCUAAGGAGAAGACUGCGGGUUCGAGUCCCGUACGGAACG,0.56
22,GUUGCGUUGGCGUAAUGGUAACGCAUCUCCCUCCUAAGGAGAAGACUGCGAGUUCGAGUCCCGUACGGAACG,≤ 0.5
23,GUUGCGUUGGCGUAAUGGUAACCCGUCUCCCUCCUAAGGAGAAGACUGCGGGUUCGAGUCCCGUACGGAACG,0.587
24,GUUGCGUUGGCCUAAUGGUAACGCGUCUCCCUCCAAAGGAGAAGACUGGGGGUUCGAGUCCCGUAUGGAACG,0.658
25,GUUGCGUUGGCGUAAUGGUAACGCGUCUCCCUCCUAAGGAGAAGACUACGGGUUCGAGUCCCGUACGGAACG,0.876

row,Variant,yeast fitness
1,GUUGCGUUGGCGUAAUGGUAACGCGUCUCCCUCCUAAAGAGAAGACUGCGGGUUCGAGUCCCGUACAGAACG,≤ 0.5
2,GUUGCGUUGGCGUAAUAGUAACGCGUCUCCCUCCUAAGGAGAAGACUGCGGGUUUGAGUCCCGUACGGAGCG,≤ 0.5
3,GUUGCGUUGGCGUAAUAGUAAAGCGUCUCCCUCCUAAAGAGAAGACUGCGGGUUCGAGUCCCGUACGGAACG,0.638
4,GUUGCGUUGGCGUAAUGGUAACGCGUCUCCCUCCUAAGGAGAAGACUGCGCGUUCGAGUCCCGAACGGAACG,≤ 0.5
5,GUUGCGUUGGCGUAAUGAUAGCGCAUCUCCCUCCUAAGGAGAAGACUGCGCGUUCGAGUCCCGUACGGAACG,≤ 0.5
6,GUUGCGUUGGCGUAAUAGUAACGCGUCUCCCUCAUAAGGAGAGGACUGCGGGUUCGAGUCCCGUACGGAACG,0.633
7,GUUGCGUUGGCGUAAUGGUAACGCGUCUCCCUCCUAAGGAGAAGACUGCGUGUUCGAGUCCCGUACGGAACG,0.654
8,GUUGCGUCGGCGUAAAGGUACCGGGUCUCCCUCCUAUGGAGAAGACUGCGGGUUUGAGUCCUGUACGGUACG,≤ 0.5
9,GUUGCGUUGGCGUAAUGGUAACGCGUCUCCCUCCUAAGGAGAAGACUGCGGGUUCAAGUCCCGUACGGAACG,0.927
10,GUUGCGUUGGCGUAAUGGUAACGCAUCUCCCUCCUAAGGAGAAGACUGCGGGUUCGAGUCCCGUAAGGAACG,≤ 0.5
11,GUUGCGUUGGCGUAAUAGUAACGCGUCUCCCUCCUAAGGAGAAGCCUGCGGGUUCGAGUCCCGUACGGAACG,≤ 0.5
12,GUUGCGCUGGCGUAAUGGUAACGCGUCUCCCUGCUAAGGAGAAGACUGCGGAUUCGAGUCCCGUACGGAACG,0.652
13,GUUGCGUCGGCGUAAUGGUAACGCGUCUCCCUCCUAUGGAGCAGACUGCGGGUUCGAGUCCCGUAGGGAACG,≤ 0.5
14,GUUGCGUUGGCGAAAUGGUAACGCGUCUCCCUCCUAAGGAGAAGACUGCGGGUACGAGUCCCGUACGGAACG,≤ 0.5
15,GUUGCGAUGGCGUAAUGGUAAUGCGUCUCCCUCCUAAGGAGAAGACUGCGGGUUCGAGUCCCGUACGGAACG,≤ 0.5
16,GUUGCGUUGGCGUAAUGGUAACGCGUCUCCCUCCUAAGGAGAAGACUGCGGGUUCGAGUCCCGUACGUAACG,0.865
17,GUUGCGUUGGCGUAAUGGUAACGCGUCUCCCUCCUAAGGAGAAGACUGCGGGUUCGAGUCCCGUACGCAACG,0.971
18,GUUGCGCUGGCGUAAUGGUAACGCGUAUCCCUCCUAAGGAGAAGACUGCGGGUUCGAGUCCCGUACGGAUCG,≤ 0.5
19,GUUGCGCUGGCGUAAUGGUAACGCGUAUCCCUCCUAAGGAGAAGACUGCGGGUUCGAGUCCCGUAAGGAUCG,≤ 0.5
20,GUUGCGUUGGCGUAAUGGUAACGCGUCUCCCUCCUAAGGAGAAGACUGCGGGUUCAAGUCCCGUAGGGAACG,≤ 0.5
21,GUUGCGUUGGCCUAAUGGUAACGCGUCUCCCUCCUAAGGAGAAGAUUGCGGGUUCGAGUCCCGUACGGAACG,≤ 0.5
22,GUUGCGUUGGCGUAAUCGUAAAGCGUGUCCCUUCUAAGGAGAAGACUGGGGGUUCGAGUCCCGUACGGAACG,≤ 0.5
23,GUUGCGUUGGCGUAAUGGUAACGCGUCUCCCUCCUAAGGAAACGACUGCGGGUUCGAGUCCCGUACGGAACG,≤ 0.5
24,GUUGCGUUGGCGUAAUAGUAACGCGUCUCCCUCCUAAGGAGAAGACUGCGGGUUCGACUUCCGUACGGUACG,≤ 0.5
25,GUUGCGUCGGCGUAAUGGUAACGCGUCUCCCUCCUAAGGAGAAGACUCCGGGUUCGAGUCCCGUACGGAACG,0.568

row,Variant,yeast fitness
1,GUUGCGUUGGCGUAAUGGUAACCCGUCUCCCUCCUAAGGAGAAGACUGCGGGUUUGAGUCCCGUACGGAUCG,≤ 0.5
2,GUUGCGUUGGCGUAAUAGUAACGCGUCUCCCUCCUAAGGAGAAGACUGCGGGUUCCAGUGCCGUAUGGAACG,≤ 0.5
3,GUUGCGUUGGCGUAAUGGUAACGCGUCUCCCUCCUAAGGAGAAGACUGCGGCUUCGAGUCCCGUACGGAACG,0.655
4,GUUGCGUGGGCGUAAUGGUAACGCGUGUCCCUCCUAAGGAGAAGACUGCGGGUUCGAGUCCCGUACGGAACG,0.567
5,GUUGCGUUGGCGUAAUGGUAACGCGUCUCCCUCCUAAGGAGAAGACUGCGGGUUCGACUCCCGUAUGGAACG,0.73
6,GUUGCGUUGGCGUAAUGGUAACCCGUCUCCCUCCUAAGGAGAAGACUGCGGGUUCGAGUCGCGUACGGAACG,≤ 0.5
7,GUUGCGUCGGCGUAAUGGUAACGCGUCUCCGUGCUAAGGAGAAGACUGCGGGUUCGACUUCCGUACGGACCG,≤ 0.5
8,GUUGCGGUAGCGUAAUGGUGAAGCGUCUCCCUCCUAAGGAAAAGACUGCGGGUUCGAGUCCCGUACGGAACG,≤ 0.5
9,GUUGCGGUGGCGUAAUGGUAACGCGUCUCCCUCCUCAGGAGAAGACUGCGGGUUCGAGUCCCGUACGGAACG,≤ 0.5
10,GUUGCGUUGGCCUAAUGGUAACGCGUCUCCCUCCUAAGGAGAAGACUGCGGGUUCGAGUCCCGUACGGAACG,0.676
11,GUUGCGUCGGCGUAAUGGUAACGCGUCUCCCUCCUAAGGAGAAGACUGCGGGUUCGAGGCCCGUACGGAACG,≤ 0.5
12,GUUGCGUUGGCGUAAUGGUAACGCGUCUCCCUCCUAACGAGAAGACUGCGGGUUCGAGUCCCGUACGGAACG,0.763
13,GUUGCGUUGGCGUAAUGGUAACGCGUCUCCCUCCUAAAGAGAAGACUGCGGGUUCGAGUCCCGUACGGAACG,0.692
14,GUUGCGUUGGCGUAAUGGUAACGCCUCUCCCUCCUAAGGAGAAGAUUGCAGGUUCGAGUCCCGUACGGAACG,0.636
15,GUUGCGUUGGCAUAAUGGUAACGCGUCUCCCUCCUAACGAGAAGACUGCGGGUUCGAGUCCCGUAUGGAACG,≤ 0.5
16,GUUGCGUUGGCGUAAUAGUAAAGCGUCUCCCUCCUAAAGAGAAGACUGUGGGCUCGAGUCCCGUACGGAACG,≤ 0.5
17,GUUGCGUGGGCGUAAUGGUAACGAGUCUCCGUCCUAAGGAGAAGACUGCAGGUUCGAGUCCCGUACGGAACG,0.594
18,GUUGCGUUGGCGUAAUAGUAACGCGUCUUCCUCCUAAGGAGAAGACUGCGGGUUCGAGUCCUGUACGGAACG,≤ 0.5
19,GUUGCGUUGGCGUAAUCGUUACGCGUCUCCCUCCUACGGAGAAGACUGCGGGUUCGAGUCCCGUACGGAACG,0.717
20,GUUGCGUUGGCGUAAUAGUAACGCGUCUCCCUCCUAAGGACAAGACUGCGGGUUCGAAUCCCGUACGGAACG,≤ 0.5
21,GUUGCGUUGGCGUAAUGCUAACGGGUCUGCCUCCUAAGGAGAAGACUGCGGGUUCGAGUCCCGUACGGAACG,≤ 0.5
22,GUUGCGGUGGCGUAAUGGUGACGCGUCUCCCUCCUAAGGAGAAGACUGCGGGUUCGAGUCCCGUUCGGAACG,≤ 0.5
23,GUUGCGUUGGCGUAAUGGUAACGCCUCUCCCUCCUAAGGAGAAGACUGCGGGUUCGAGUCCCGUACGGAACG,0.982
24,GUUGCGUUGGCUUCAUGGUAACGCGUCUCCCUCCUAAGGAGAAGACUGGGGGUUCGUGUCGCGUACGGAACG,≤ 0.5
25,GUUGCGGUGGCGUAAUGGUAACGCGUCUACCUCCUAAGGAGAAGACUGCGGGUUCGAGUCCCGUCCGGAACG,≤ 0.5
